Assay results taken from article PMC11381611 (Heliyon, 2024).
Where a name gives a salt, the structure may show the parent alone.

Tested on: Adr-induced arrhythmias
Assay: Adr-induced arrhythmia in rats, electrocardiography
Type: in vivo, rat
Conditions: prophylactic administration, rats with Adr-induced arrhythmia; Fig. 5
Outline: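 Rats (8 per group) got test compound intragastrically once daily for 14 days (5.19, 10.39 or 20.77 g/kg/d), metoprolol tartrate […], or saline 5 mL/kg/d. 30 min after the last dose, rats were anaesthetised i.p. with 0.6 % nembutal (30 mg/kg) and lead II ECG recorded at 50 mm/s. Adrenaline was given by tail vein as cumulative boluses (8, 16, 32, 64, 128) at 10-min intervals or until death. Read-outs were QRS duration and QTc = QT/√RR, as mean ± s.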

SMILES	QRS interval	QTc interval
COCCc1ccc(OCC(O)CNC(C)C)cc1 (centres unmarked) [Meto, metoprolol tartrate]	no significant effect	shortened

Tested on: not given
Assay: not given
Type: in vivo
Conditions: rat, plasma, po, 10.39 g/kg/day

AUC(0-inf) [ng·h/mL]	AUC(0-t) [ng·h/mL]	Cmax [ng/mL]	MRT inf [h]	MRT last [h]	half-life [h]	SMILES
162 ± 12.8	91.1 ± 52.9	30.9 ± 28.6	14.7 ± 7.88	4.26 ± 0.61	11.9 ± 5	COc1ccc2cc3[n+](cc2c1OC)CCc1cc2c(cc1-3)OCO2 [berberine]
7693 ± 68.4	2010 ± 73.3	800 ± 142	2.48 ± 2.81	2.64 ± 1.31	4.78 ± 1.67	O=C(O)/C=C/c1ccccc1 [cinnamic acid]
747 ± 83.6	708 ± 49.2	142 ± 8.69	10.7 ± 5.65	6.75 ± 0.84	7.14 ± 2.06	O=C1C[C@@H](c2ccc(O[C@@H]3O[C@H](CO)[C@@H](O)[C@H](O)[C@H]3O)cc2)Oc2cc(O)ccc21 [liquiritin]
9921 ± 87.6	9892 ± 40.7	2869 ± 22.6	3.28 ± 0.19	3.24 ± 0.11	6.32 ± 0.89	COc1ccc(-c2cc(=O)c3c(OC)c(OC)c(OC)c(OC)c3o2)cc1OC [nobiletin]
615 ± 87.4	603 ± 69.4	145 ± 17	4.76 ± 1.55	4.19 ± 0.83	7.06 ± 4.39	O=c1c(-c2ccc(O)cc2)coc2c([C@@H]3O[C@H](CO)[C@@H](O)[C@H](O)[C@H]3O)c(O)ccc12 [puerarin]
881 ± 47.2	849 ± 54.3	421 ± 97.7	3.66 ± 0.54	2.91 ± 0.54	3.26 ± 1.13	COc1cc2c(cc1OC)[C@@H]1Cc3ccc(OC)c(OC)c3CN1CC2 [tetrahydropalmatine]
3890 ± 60.4	3860 ± 46.4	1170 ± 39.8	4.53 ± 0.33	4.18 ± 0.19	2.58 ± 0.24	C[n+]1cccc(C(=O)[O-])c1 [trigonelline]
